The test system of data set [1] is Staphylococcus aureus. As to the kind of experiment: Antibacterial activity against methicillin-resistant Staphylococcus aureus ATCC 33591 after 48 hrs by microplate assay. In kind it is functional, organism-based. The gist of the method: (§1)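 IC50 values were read from a modified 96-well microplate growth-inhibition assay against ATCC strains: C. neoformans 90113, S. aureus 6535 and methicillin-resistant S. aureus 33591. Positive controls were amphotericin B and tetracycline, and DMSO served as the negative control.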

For another data set, the system named is Cryptococcus neoformans. As to the kind of experiment: […] activity against Cryptococcus neoformans ATCC 90113 after 48 hrs by microplate assay. Type of data set: functional, organism-based. The gist of the method:
as §1

The subject of data set [2] is Staphylococcus aureus. As to the kind of experiment: Antibacterial activity against Staphylococcus aureus ATCC 6535 after 48 hrs by microplate assay. In kind it is functional, organism-based. The essentials:
as §1

Data set [3] can be described thus: Selectivity index, ratio of IC50 for african green monkey (Cercopithecus aethiops) Vero cells to IC50 for chloroquine-sensitive Plasmodium falciparum D6. The following applies: read-out: Ratio IC50. Type of data set: toxicity, cell-based.
Data set [4] can be described thus: Selectivity index, ratio of IC50 for african green monkey (Cercopithecus aethiops) Vero cells to IC50 for chloroquine-resistant Plasmodium falciparum W2. In kind it is toxicity, cell-based. The following applies: read-out: Ratio IC50.
Data set [5] deals with Cannabinoid receptor 1 (Homo sapiens) (UniProt P21554). As to the kind of experiment: Displacement of [3H]CP-55940 from human recombinant CB1 receptor expressed in HEK293 cells at 1 uM. In kind it is cell-based. The gist of the method: (§2)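 Radioligand binding assay for the CB1 site, using human recombinant HEK-293 cells as the receptor source. Compounds were screened in a primary assay at 1 and 0.1 µM and expressed as % affinity. A response above 50% of maximum stimulation or inhibition counted as significant. WIN-55,212-2 was the reference, with DMSO as placebo.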
(Displacement assays read how much labelled ligand stays bound in the presence of the test substance.)

In data set [6] the test system is Plasmodium falciparum. Kind of data set: Antimalarial activity against chloroquine-sensitive Plasmodium falciparum D6 by LDH reporter assay. In kind it is functional, organism-based. On the technique in general: A reporter such as luciferase makes a cellular process visible.
Data set [7] deals with Plasmodium falciparum. As to the kind of experiment: Antimalarial activity against chloroquine-resistant Plasmodium falciparum W2 by LDH reporter assay. Type of data set: functional, organism-based.
In data set [8] the target is Cannabinoid receptor 1 (Homo sapiens) (UniProt P21554). Kind of data set: Displacement of [3H]CP-55940 from human recombinant CB1 receptor expressed in HEK293 cells at 0.1 uM. Type of data set: cell-based. The gist of the method:
as §2

[9] abbreviates: Cryptococcus neoformans, ATCC 90113, 48 h, read-out: IC50.
The mark [10] stands for this setting: Staphylococcus aureus, ATCC 33591, 48 h, read-out: IC50.
[11] abbreviates: Staphylococcus aureus, ATCC 6535, 48 h, read-out: IC50.

In brackets after ≈: the same amount, converted by molar mass. Where only a bound is given, the exact number is not on record here.

What is called IC50 is the concentration needed to halve the response being measured.

Chain of Cannabinoid receptor 1 (Homo sapiens) (P21554 whole entry): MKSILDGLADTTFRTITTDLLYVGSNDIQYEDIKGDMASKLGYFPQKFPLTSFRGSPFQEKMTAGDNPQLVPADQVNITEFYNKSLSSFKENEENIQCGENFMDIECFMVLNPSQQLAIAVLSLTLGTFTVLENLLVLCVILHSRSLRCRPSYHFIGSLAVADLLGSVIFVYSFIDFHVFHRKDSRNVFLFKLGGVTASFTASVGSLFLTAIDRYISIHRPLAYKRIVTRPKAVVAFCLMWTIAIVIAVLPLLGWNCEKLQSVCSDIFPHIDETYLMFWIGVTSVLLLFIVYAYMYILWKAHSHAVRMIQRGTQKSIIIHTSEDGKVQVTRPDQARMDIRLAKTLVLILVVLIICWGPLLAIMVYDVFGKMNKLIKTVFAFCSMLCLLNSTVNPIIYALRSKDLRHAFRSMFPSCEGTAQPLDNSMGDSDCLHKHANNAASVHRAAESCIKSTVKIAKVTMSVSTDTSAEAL

As for `C[C@@H]1[C@H](O)[C@@H](C)/C=C/C=C/C=C/C=C/C=C/C=C/C=C/[C@H](O[C@@H]2O[C@H](C)[C@@H](O)[C@H](N)[C@@H]2O)C[C@@H]2O[C@](O)(C[C@@H](O)C[C@@H](O)[C@H](O)CC[C@@H](O)C[C@@H](O)CC(=O)O[C@H]1C)C[C@H](O)[C@H]2C(=O)O` [AMPHOTERICIN B], the IC50 entry is “Not Active” with Staphylococcus aureus [1], 0.375 mg/L (≈ 0.406 µM) in the data set with Cryptococcus neoformans (setting [9]) and “Not Active” in the data set with Staphylococcus aureus [2].

For `C[C@@H]1CC[C@H]2[C@@H](C)C(=O)O[C@@H]3O[C@@]4(C)CC[C@@H]1[C@]32OO4` [ARTEMISININ], the selectivity ratio in data set [3] was > 952; in data set [4], > 1080.

In the case of `C[C@H]1CC[C@H]2[C@H](C1)c1c(O)cc(/C=C/c3ccccc3)cc1OC2(C)C` [MACHAERIOL A], the IC50 was 10 mg/L (≈ 28.7 µM) with Staphylococcus aureus [1] (setting [10]); 1.5 mg/L (≈ 4.3 µM) with Plasmodium falciparum [6]; 50 mg/L (≈ 143 µM) in the data set with Cryptococcus neoformans (setting [9]); 15 mg/L (≈ 43 µM) in the data set on Staphylococcus aureus [2] (setting [11]); 0.6 mg/L (≈ 1.72 µM) in the data set on Plasmodium falciparum [7]. Moreover, the Activity in data set [5] is 7%; in [8], 10%. Besides, the selectivity ratio in data set [3] was > 3.2; in data set [4], > 7.9.

Turning to `C[C@H]1CC[C@H]2[C@H](C1)c1c(O)cc(-c3cc4ccccc4o3)cc1OC2(C)C` [MACHAERIOL B], the IC50 with Staphylococcus aureus [1] (setting [10]) was 4.5 mg/L (≈ 12.4 µM); with Plasmodium falciparum [6], 0.72 mg/L (≈ 1.99 µM); in the data set with Cryptococcus neoformans, “Not Active”; in the data set with Staphylococcus aureus [2] (setting [11]), 5 mg/L (≈ 13.8 µM); in the data set with Plasmodium falciparum [7], 0.12 mg/L (≈ 0.331 µM). Further, the Activity in data set [5] was -3%; in [8], 3%. For the same compound, the selectivity ratio in [3] was > 6.6; in data set [4], > 40.

Regarding `CN(C)[C@@H]1C(O)=C(C(N)=O)C(=O)[C@@]2(O)C(O)=C3C(=O)c4c(O)cccc4[C@@](C)(O)[C@H]3C[C@@H]12` [TETRACYCLINE], the IC50 in the data set on Staphylococcus aureus [1] (setting [10]) and in the data set on Staphylococcus aureus [2] (setting [11]) was 0.15 mg/L (≈ 0.338 µM) each time.
